Measured values: ChEMBL document CHEMBL2034962, “Immunosuppressive decalin derivatives from red yeast rice” (J Nat Prod, 2012)
Active and inactive are the calls of the source. The rule behind the calls is not given here.

Tests used:
T-cell [1] = experiment: Immunosuppressive activity in human T lymphocytes assessed as inhibition of PMA-ionomycin-induced cell proliferation at 10 to 100 uM after 72 hrs by BrdU-based ELISA analysis; assay type: functional
In short: (§1)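 Nonadherent buffy-coat T lymphocytes (Ficoll, adherence-depleted) at 10^5 cells/well in RPMI 1640 + 10% FBS, in triplicate. Costimulated with PMA–ionomycin ± compound (10–100 μM) for 72 h. BrdU added at 10 μM final, 14 h before the end. Incorporation read by ELISA. Lovastatin and simvastatin served as positive controls. Means ± SEM, one-way ANOVA.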

T-cell [2] = experiment: Immunosuppressive activity in human T lymphocytes assessed as inhibition of PMA-ionomycin-induced cell proliferation after 72 hrs by BrdU-based ELISA analysis; assay type: functional; in short: as §1
[3] = Cytotoxicity against human T lymphocytes at 10 to 100 uM after 72 hrs by MTT assay; conditions: t-cell
In short: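 T cells from buffy-coat blood via Ficoll separation, with macrophages removed by adherence. Cultured at 1 × 10^5 cells/well in RPMI 1640 + 10% FBS, n = 3, with 10–100 μM compound for 72 h. MTT (5 mg/mL) added for 4 h, then dissolved in 10% SDS/50% DMF, pH 7.2. A570 read; viability = Atreated/Acontrol × 100.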

SMILES	Activity (T-cell [1])	inhibition (T-cell [2])	Activity [3]	inhibition (T-cell [1])
C[C@H]1C=C2C=C[C@H](C)[C@H](CCC(=O)O)[C@H]2CC1 [MONASCUSIC ACID A]	Active	Dose-dependent effect	Non-toxic	
C[C@@H]1CC[C@@H]2[C@@H](CCC(=O)O)[C@@H](C)C=C[C@H]2C1 [HEPTAKETIDE]	Active	Dose-dependent effect	Non-toxic	
C[C@H]1C=C2C=C[C@H](C)[C@H](/C=C/C(=O)O)[C@H]2CC1 [MONASCUSIC ACID D]	Active	Dose-dependent effect	Non-toxic	
C[C@H]1C=C2C=C[C@H](C)[C@]3(CCC(=O)O3)[C@H]2CC1 (relative stereo)			Non-toxic	Active
C[C@@H]1CC[C@@H]2/C(=C/CC(=O)O)[C@@H](C)C=C[C@H]2C1 [MONASCUSIC ACID C]	Active	Dose-dependent effect	Non-toxic	
C[C@@H]1CC[C@@H]2[C@@H](/C=C/C(=O)O)[C@@H](C)C=C[C@H]2C1 [MONASCUSIC ACID B]	Active	Dose-dependent effect	Non-toxic	
C[C@H]1C=C2C=C[C@H](C)/C(=C\CC(=O)O)[C@H]2CC1 [MONASCUSIC ACID E]			Non-toxic	Active
